Assay outcomes (PubChem)
M5 ag = agonists of human muscarinic M5 receptor (CHRM5); P08912; CHO-K1 hM5 cells, Fluo-8 calcium fluorescence; 0% DMSO wells, 100% maximal acetylcholine response; activation, % at 3 µM; actives 0.19% (n = 360,000);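 active = activation above the run's mean over test compounds plus 3 SD, cut at about 23% in these data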;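 also: signal is peak over basal fluorescence ratio across the kinetic read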
M5 PAM = potentiates acetylcholine response at human M5 receptor; AID 624038; CHO-K1 hM5, Fluo-8 calcium, ACh EC20 PAM; 0% = ACh EC20, 100% = ACh EC100; activation, % at 3 µM; actives 0.3% (n = 360,000); P08912;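 active = activation above the run cutoff, the mean activation of all test compounds plus 3 SD, cut at about 18% in these data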
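System – CHO-K1 hM5 cells · Compound – 3 µM, single dose · Incubation – compound preincubation 140 s before EC20 acetylcholine addition · Technique – Fluo-8 calcium fluorescence · Measure – Max/basal fluorescence ratio as % of EC20–EC100 ACh window · Benchmarks – low control EC20 acetylcholine (0%), high control EC100 acetylcholine (100%) · Replication – singlicate, one well per test compound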
CHRM4 antagonist = antagonists of human muscarinic M4 receptor (CHRM4); P08173; CHO-hM4 cells, ACh EC80, Fluo-8 calcium fluorescence; inhibition, % at 3 µM; actives 0.73% (n = 360,000);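 active = inhibition above its plate's cutoff, the mean inhibition of sample wells plus 3 SD, cut at about 27% in these data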;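 also: 0% = acetylcholine EC80 with DMSO and 100% = DMSO without agonist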
Target sequence (P08173 whole entry, looked up): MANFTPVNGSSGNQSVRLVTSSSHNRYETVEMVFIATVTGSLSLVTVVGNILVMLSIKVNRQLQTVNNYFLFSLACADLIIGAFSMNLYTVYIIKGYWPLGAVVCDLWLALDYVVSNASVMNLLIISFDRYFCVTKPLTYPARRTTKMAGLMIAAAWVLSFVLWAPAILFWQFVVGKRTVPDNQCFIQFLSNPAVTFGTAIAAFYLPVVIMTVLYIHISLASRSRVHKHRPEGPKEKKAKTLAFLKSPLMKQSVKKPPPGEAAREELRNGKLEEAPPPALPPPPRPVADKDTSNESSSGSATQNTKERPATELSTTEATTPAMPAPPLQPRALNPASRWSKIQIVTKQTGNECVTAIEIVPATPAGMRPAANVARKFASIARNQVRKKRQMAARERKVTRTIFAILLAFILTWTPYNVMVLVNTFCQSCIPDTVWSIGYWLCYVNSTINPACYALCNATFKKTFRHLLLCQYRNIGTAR
CHRM4 PAM = potentiates acetylcholine response at human M4 receptor | activation, % at 3 µM | actives 0.4% (n = 360,000) | P08173 | AID 624126 | CHO-K1 hM4/Gqi5, Fluo-8 calcium fluorescence, ACh EC20; 0% = ACh EC20, 100% = maximal ACh;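 active = activation above its plate's cutoff, the mean activation of sample wells plus 3 SD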
CHRM4 agonist = CHRM4 agonism in calcium assay; P08173; CHO-K1 hM4/Gqi5, Fluo-8 calcium fluorescence; vehicle 0%, full acetylcholine response 100%; activation, % at 3 µM; actives 0.14% (n = 360,000);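 active = activation above the run mean over all test wells plus 3 SD, cut at about 32% in these data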;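 also: peak over basal fluorescence ratio per well then scaled between controls; 0% = DMSO wells and 100% = acetylcholine at EC100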
CHRM5 antagonist = antagonists of human muscarinic M5 receptor (CHRM5); inhibition, % at 3 µM; actives 0.59% (n = 360,000); CHO-hM5 cells, Fluo-8 calcium fluorescence, ACh EC80; P08912;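 active = inhibition above a per-plate cutoff, the mean of that plate's test compounds plus 3 SD, cut at about 27% in these data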;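 also: 0% = acetylcholine EC80 with DMSO and 100% = DMSO without agonist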
Starred values were filed as active, the others as inactive. The list is not random: actives were taken first. Their share in the collection is about 1.9%.

For CCc1nc2ccc(C(=O)NCCN3CCCC3)cn2c1N(C)Cc1ccc(OC)cc1 the results were M5 ag -3, M5 PAM -7, CHRM4 antagonist 56*, CHRM4 PAM -15, CHRM4 agonist 1 and CHRM5 antagonist -5.
For Nc1cc(Nc2ccc(Br)cc2)nc(N)n1 the results were M5 ag -2, M5 PAM 3, CHRM4 antagonist -15, CHRM4 PAM 10, CHRM4 agonist 1 and CHRM5 antagonist -11.
Screening CCC(=O)N[C@@H]1CC[C@@H](CCNC(=O)Nc2ccc(F)cc2)O[C@@H]1CO returned M5 ag 1, M5 PAM 1, CHRM4 antagonist -7, CHRM4 PAM 1, CHRM4 agonist 2 and CHRM5 antagonist -4.
C=C(c1ccc2nc(NC(=O)OC)[nH]c2c1)c1cccs1 was read as M5 ag 0, M5 PAM -2, CHRM4 antagonist -8, CHRM4 PAM 3, CHRM4 agonist 4 and CHRM5 antagonist 0.
`Cc1cc(C)c(C#N)c(Sc2nc(C)c([N+](=O)[O-])c(C)c2C#N)n1` gave M5 ag -7, M5 PAM -4, CHRM4 antagonist 34*, CHRM4 PAM 42*, CHRM4 agonist 2 and CHRM5 antagonist 8.
O=C(CCl)N1N=C(c2ccco2)CC1c1ccco1 (stereo not drawn) was read as M5 ag 3, M5 PAM 28*, CHRM4 antagonist -7, CHRM4 PAM 2, CHRM4 agonist 1 and CHRM5 antagonist 11.
Screening O=C(CN1CCC(O)CC1)N1c2ccccc2C=Cc2ccccc21 returned M5 ag -10, M5 PAM -33, CHRM4 antagonist 29*, CHRM4 PAM -21, CHRM4 agonist 1 and CHRM5 antagonist 19.
Screening CC1=NN(c2ccccc2)C(c2ccco2)C1 (stereo not drawn) returned M5 ag -3, M5 PAM -5, CHRM4 antagonist 1, CHRM4 PAM 10, CHRM4 agonist 0 and CHRM5 antagonist 3.
Screening CC(C)c1ccc(NC(=O)C2Cc3c(-c4ccco4)ccnc3O2)cc1 (stereo not drawn) returned M5 ag 0, M5 PAM -1, CHRM4 antagonist 7, CHRM4 PAM 0, CHRM4 agonist -1 and CHRM5 antagonist -1.
Screening Cc1ccc(-c2nc(C=Nc3cccc(C)c3)c(O)o2)cc1 returned M5 ag 1, M5 PAM 18*, CHRM4 antagonist -9, CHRM4 PAM 5, CHRM4 agonist 1 and CHRM5 antagonist -1.
Screening CC(C)C[C@@H](CN1CCCC1CN1C(=S)NC[C@@H]1Cc1ccccc1)N1C[C@H](Cc2ccccc2)N(CCc2ccccc2)C1=S (stereo partly drawn) returned M5 ag 0, M5 PAM -9, CHRM4 antagonist -10, CHRM4 PAM -2, CHRM4 agonist -1 and CHRM5 antagonist 8.
For CCOc1ccccc1/C=C/C(=O)N1CCN(C(=O)c2ccco2)CC1 the results were M5 ag 4, M5 PAM 3, CHRM4 antagonist 3, CHRM4 PAM -2, CHRM4 agonist 2 and CHRM5 antagonist 11.
O=C(Nc1ccccc1C(=O)O)c1cc(S(=O)(=O)Nc2ccccc2)ccc1Cl was read as M5 ag 5, M5 PAM 12, CHRM4 antagonist -9, CHRM4 PAM 16*, CHRM4 agonist -2 and CHRM5 antagonist -4.
`CSc1ccccc1NC(=O)CCc1ccccc1` gave M5 ag -7, M5 PAM 7, CHRM4 antagonist -11, CHRM4 PAM 22*, CHRM4 agonist 0 and CHRM5 antagonist 6.
`O=C(c1cccc(S(=O)(=O)N2CCCCC2)c1)N1CCN(c2ccccc2)CC1` gave M5 ag -1, M5 PAM -6, CHRM4 antagonist 12, CHRM4 PAM -4, CHRM4 agonist 3 and CHRM5 antagonist 21.
Screening CN(C)CCN(Cc1cccs1)c1ccccn1 returned M5 ag -1, M5 PAM -17, CHRM4 antagonist 27*, CHRM4 PAM -17, CHRM4 agonist 1 and CHRM5 antagonist 7.
`COCCCNC(=O)CCCn1c(=O)c2ccccc2n(Cc2cccc([N+](=O)[O-])c2)c1=O` gave M5 ag -4, M5 PAM 9, CHRM4 antagonist -3, CHRM4 PAM 5, CHRM4 agonist 0 and CHRM5 antagonist -4.
For N#CCCn1nc(-c2ccccc2)cc1Nc1ccccc1NC(=O)c1cccs1 the results were M5 ag -2, M5 PAM 22*, CHRM4 antagonist -9, CHRM4 PAM -6, CHRM4 agonist 6 and CHRM5 antagonist -14.
For CCCCn1c(N)c(N(CCOC)C(=O)c2cc(-c3ccc(F)cc3)nc3ccccc23)c(=O)[nH]c1=O the results were M5 ag 1, M5 PAM 7, CHRM4 antagonist -6, CHRM4 PAM 3, CHRM4 agonist 0 and CHRM5 antagonist -2.
`O=C(NNS(=O)(=O)c1ccc2ccccc2c1)C1CCN(Cc2ccccc2)CC1` gave M5 ag -4, M5 PAM -23, CHRM4 antagonist 41*, CHRM4 PAM -23, CHRM4 agonist 2 and CHRM5 antagonist 46*.
Screening Cc1ccc(C(C)NC(=O)/C(C#N)=C\c2c(C)[nH]c3ccccc23)cc1 (stereo not drawn) returned M5 ag 27*, M5 PAM -7, CHRM4 antagonist 7, CHRM4 PAM 5, CHRM4 agonist 21 and CHRM5 antagonist 10.
Cc1nc(Cl)sc1C(=O)Nc1cc(F)cc(F)c1 was read as M5 ag 6, M5 PAM 1, CHRM4 antagonist 4, CHRM4 PAM -5, CHRM4 agonist 8 and CHRM5 antagonist 1.
`CN1CCN(c2cc(-c3ccccc3)nc3cc(-c4ccc(F)cc4)nn23)CC1` gave M5 ag -1, M5 PAM 3, CHRM4 antagonist 5, CHRM4 PAM 8, CHRM4 agonist 5 and CHRM5 antagonist 27.
`CC(C)Nc1ccc(Nc2ccnc3cc4ccccc4cc23)cc1` gave M5 ag -17, M5 PAM 4, CHRM4 antagonist -11, CHRM4 PAM -5, CHRM4 agonist 7 and CHRM5 antagonist -6.
For CCc1ccc(NC2=NCC(=O)N2Cc2ccc3c(c2)OCO3)cc1 the results were M5 ag -9, M5 PAM 7, CHRM4 antagonist -6, CHRM4 PAM 21*, CHRM4 agonist 2 and CHRM5 antagonist -4.
O=C(NCc1ccccc1)C1CCCN(c2ncnc3c2nc2n3CCCCC2)C1 (stereo not drawn) was read as M5 ag -5, M5 PAM -4, CHRM4 antagonist -7, CHRM4 PAM -6, CHRM4 agonist 5 and CHRM5 antagonist 17.
